Measurements as given in ChEMBL document CHEMBL3763086, “Salicylanilide N-monosubstituted carbamates: Synthesis and in vitro antimicrobial activity” (2016).
In brackets after ≈: the same amount, converted by molar mass.

Legend:
Format in all cases: functional
[1] = tested on: Escherichia coli; assay: Antibacterial activity against Escherichia coli CCM 4517 after 48 hrs by microbroth dilution method; settings: CCM 4517, 48 h
In short: (§1)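 Microbroth dilution modified per M07-A07 in Mueller-Hinton broth, pH 7.4 (±0.2). Inoculum in sterile water adjusted to 0.5 McFarland. MIC taken as growth reduction of at least 90% (IC90) versus control, read visually and at 540 nm after 24 and 48 h incubation in the dark.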

[2] = tested on: Candida albicans; assay: Antifungal activity against Candida albicans ATCC 44859 after 24 hrs by microbroth dilution method; settings: ATCC 44859, 24 h
[3] = tested on: Pichia kudriavzevii; assay: Antifungal activity against Candida krusei E28 after 24 hrs by microbroth dilution method; settings: E28, 24 h
[4] = tested on: Trichosporon asahii; assay: Antifungal activity against Trichosporon asahii 1188 after 24 hrs by microbroth dilution method; settings: Trichosporon asahii, 1188, 24 h
[5] = tested on: Staphylococcus aureus; assay: Antibacterial activity against Staphylococcus aureus CCM 4516/08 after 48 hrs by microbroth dilution method; settings: CCM 4516/08, 48 h
In short: (§2)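 Microdilution broth method modified after M07-A07 in Mueller-Hinton broth adjusted to pH 7.4 (±0.2). Inoculum prepared in sterile water to 0.5 McFarland (1.5 × 10^8 CFU/mL). MIC taken as growth reduction versus control (IC95 per table header), read visually and spectrophotometrically at 540 nm after 24 and 48 h incubation in the dark.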

[6] = tested on: Escherichia coli; assay: Antibacterial activity against Escherichia coli CCM 4517 after 24 hrs by microbroth dilution method; settings: CCM 4517, 24 h; in short: as §1
[7] = tested on: Enterococcus sp.; assay: Antibacterial activity against Enterococcus sp. J 14365/08 after 48 hrs by microbroth dilution method; settings: J 14365/08, 48 h; in short: as §1
[8] = tested on: Nakaseomyces glabratus; assay: Antifungal activity against Candida glabrata 20/I after 48 hrs by microbroth dilution method
[9] = tested on: Klebsiella pneumoniae; assay: Antibacterial activity against Klebsiella pneumoniae D 11750/08 after 48 hrs by microbroth dilution method; settings: D 11750/08, 48 h; in short: as §1
[10] = tested on: Trichosporon asahii; assay: Antifungal activity against Trichosporon asahii 1188 after 48 hrs by microbroth dilution method; settings: Trichosporon asahii, 1188, 48 h
[11] = tested on: Trichophyton mentagrophytes; assay: Antifungal activity against Trichophyton mentagrophytes 445 after 72 hrs by microbroth dilution method; settings: Trichophyton mentagrophytes, 445, 72 h
[12] = tested on: Nakaseomyces glabratus; assay: Antifungal activity against Candida glabrata 20/I after 24 hrs by microbroth dilution method
[13] = tested on: Candida albicans; assay: Antifungal activity against Candida albicans ATCC 44859 after 48 hrs by microbroth dilution method; settings: ATCC 44859, 48 h
[14] = tested on: Pichia kudriavzevii; assay: Antifungal activity against Candida krusei E28 after 48 hrs by microbroth dilution method; settings: E28, 48 h
[15] = tested on: Klebsiella pneumoniae; assay: Antibacterial activity against Klebsiella pneumoniae D 11750/08 after 24 hrs by microbroth dilution method; settings: D 11750/08, 24 h; in short: as §1
[16] = tested on: Candida tropicalis; assay: Antifungal activity against Candida tropicalis 156 after 48 hrs by microbroth dilution method; settings: Candida tropicalis, 156, 48 h
[17] = tested on: Staphylococcus epidermidis; assay: Antibacterial activity against Staphylococcus epidermidis H 6966/08 after 48 hrs by microbroth dilution method; settings: H 6966/08, 48 h; in short: as §1
[18] = tested on: Enterococcus sp.; assay: Antibacterial activity against Enterococcus sp. J 14365/08 after 24 hrs by microbroth dilution method; settings: J 14365/08, 24 h; in short: as §1
[19] = tested on: Klebsiella pneumoniae; assay: Antibacterial activity against ESBL-positive Klebsiella pneumoniae J 14368/08 after 48 hrs by microbroth dilution method; settings: J 14368/08, 48 h; in short: as §1
[20] = tested on: Staphylococcus epidermidis; assay: Antibacterial activity against Staphylococcus epidermidis H 6966/08 after 24 hrs by microbroth dilution method; settings: H 6966/08, 24 h; in short: as §1
[21] = tested on: Staphylococcus aureus; assay: Antibacterial activity against methicillin-resistant Staphylococcus aureus H 5996/08 after 24 hrs by microbroth dilution method; settings: H 5996/08, 24 h; in short: as §2
[22] = tested on: Lichtheimia corymbifera; assay: Antifungal activity against Absidia corymbifera 272 after 24 hrs by microbroth dilution method; settings: Lichtheimia corymbifera, 272, 24 h
[23] = tested on: Candida tropicalis; assay: Antifungal activity against Candida tropicalis 156 after 24 hrs by microbroth dilution method; settings: Candida tropicalis, 156, 24 h
[24] = tested on: Staphylococcus aureus; assay: Antibacterial activity against methicillin-resistant Staphylococcus aureus H 5996/08 after 48 hrs by microbroth dilution method; settings: H 5996/08, 48 h; in short: as §2
[25] = tested on: Lichtheimia corymbifera; assay: Antifungal activity against Absidia corymbifera 272 after 48 hrs by microbroth dilution method; settings: Lichtheimia corymbifera, 272, 48 h
[26] = tested on: Trichophyton mentagrophytes; assay: Antifungal activity against Trichophyton mentagrophytes 445 after 120 hrs by microbroth dilution method; settings: Trichophyton mentagrophytes, 445, 120 h
[27] = tested on: Staphylococcus aureus; assay: Antibacterial activity against Staphylococcus aureus CCM 4516/08 after 24 hrs by microbroth dilution method; settings: CCM 4516/08, 24 h; in short: as §1
[28] = tested on: Klebsiella pneumoniae; assay: Antibacterial activity against ESBL-positive Klebsiella pneumoniae J 14368/08 after 24 hrs by microbroth dilution method; settings: J 14368/08, 24 h; in short: as §1

Structure (SMILES)	MIC [1] [µM]	MIC [2] [µM]	MIC [3] [µM]	MIC [4] [µM]	MIC [5] [µM]	MIC [6] [µM]	MIC [7] [µM]	MIC [8] [µM]	MIC [9] [µM]	MIC [10] [µM]	MIC [11] [µM]	MIC [12] [µM]	MIC [13] [µM]	MIC [14] [µM]	MIC [15] [µM]	MIC [16] [µM]	MIC [17] [µM]	MIC [18] [µM]	MIC [19] [µM]	MIC [20] [µM]	further results
O=C(NCCc1ccccc1)Oc1ccc(Cl)cc1C(=O)Nc1ccc(Br)cc1	> 500	> 125	> 125	62.5 (≈ 29.6 µg/mL)	1.95 (≈ 0.924 µg/mL)	> 500	> 500	125 (≈ 59.2 µg/mL)	> 500	62.5 (≈ 29.6 µg/mL)	3.9 (≈ 1.85 µg/mL)	125 (≈ 59.2 µg/mL)	> 125	> 125	> 500	> 125	0.98 (≈ 0.464 µg/mL)	> 500	> 500	≤ 0.49	MIC [21]: 0.98 µM (≈ 0.464 µg/mL); MIC [22]: 125 µM (≈ 59.2 µg/mL); MIC [23]: > 125 µM; MIC [24]: 1.95 µM (≈ 0.924 µg/mL); MIC [25]: 125 µM (≈ 59.2 µg/mL); MIC [26]: 3.9 µM (≈ 1.85 µg/mL); MIC [27]: ≤ 0.49 µM; MIC [28]: > 500 µM
O=C(Nc1ccccc1)Oc1ccc(Cl)cc1C(=O)Nc1ccc(F)cc1	> 500	> 250	> 250	> 250	7.81 (≈ 3.01 µg/mL)	> 500	250 (≈ 96.2 µg/mL)	> 250	250 (≈ 96.2 µg/mL)	> 250	3.9 (≈ 1.5 µg/mL)	> 250	> 250	> 250	250 (≈ 96.2 µg/mL)	> 250	7.81 (≈ 3.01 µg/mL)	250 (≈ 96.2 µg/mL)	250 (≈ 96.2 µg/mL)	7.81 (≈ 3.01 µg/mL)	MIC [21]: 7.81 µM (≈ 3.01 µg/mL); MIC [22]: > 250 µM; MIC [23]: > 250 µM; MIC [24]: 7.81 µM (≈ 3.01 µg/mL); MIC [25]: > 250 µM; MIC [26]: 15.6 µM (≈ 6.01 µg/mL); MIC [27]: 7.81 µM (≈ 3.01 µg/mL); MIC [28]: 250 µM (≈ 96.2 µg/mL)
O=C(Nc1ccccc1)Oc1ccc(Cl)cc1C(=O)Nc1ccc(Br)cc1	> 500	> 500	250 (≈ 111 µg/mL)	125 (≈ 55.7 µg/mL)	0.98 (≈ 0.437 µg/mL)	> 500	500 (≈ 223 µg/mL)	125 (≈ 55.7 µg/mL)	> 500	125 (≈ 55.7 µg/mL)	3.9 (≈ 1.74 µg/mL)	125 (≈ 55.7 µg/mL)	> 500	250 (≈ 111 µg/mL)	> 500	> 500	0.98 (≈ 0.437 µg/mL)	500 (≈ 223 µg/mL)	> 500	≤ 0.49	MIC [21]: ≤ 0.49 µM; MIC [22]: > 500 µM; MIC [23]: > 500 µM; MIC [24]: 0.98 µM (≈ 0.437 µg/mL); MIC [25]: > 500 µM; MIC [26]: 3.9 µM (≈ 1.74 µg/mL); MIC [27]: ≤ 0.49 µM; MIC [28]: > 500 µM
O=C(NC1CCCCC1)Oc1ccc(Cl)cc1C(=O)Nc1ccc(Br)cc1	> 500	> 125	> 125	62.5 (≈ 28.2 µg/mL)	0.98 (≈ 0.443 µg/mL)	> 500	500 (≈ 226 µg/mL)	> 125	> 500	62.5 (≈ 28.2 µg/mL)	1.95 (≈ 0.881 µg/mL)	> 125	> 125	> 125	> 500	> 125	0.98 (≈ 0.443 µg/mL)	500 (≈ 226 µg/mL)	> 500	≤ 0.49	MIC [21]: ≤ 0.49 µM; MIC [22]: > 125 µM; MIC [23]: > 125 µM; MIC [24]: 1.95 µM (≈ 0.881 µg/mL); MIC [25]: > 125 µM; MIC [26]: 1.95 µM (≈ 0.881 µg/mL); MIC [27]: ≤ 0.49 µM; MIC [28]: > 500 µM
O=C(NC1CCCCC1)Oc1ccc(Cl)cc1C(=O)Nc1ccc(Cl)cc1	> 125	> 125	125 (≈ 50.9 µg/mL)	125 (≈ 50.9 µg/mL)	7.81 (≈ 3.18 µg/mL)	> 125	> 125	> 125	> 125	125 (≈ 50.9 µg/mL)	7.81 (≈ 3.18 µg/mL)	> 125	> 125	125 (≈ 50.9 µg/mL)	> 125	> 125	0.98 (≈ 0.399 µg/mL)	> 125	> 125	0.98 (≈ 0.399 µg/mL)	MIC [21]: 3.9 µM (≈ 1.59 µg/mL); MIC [22]: 125 µM (≈ 50.9 µg/mL); MIC [23]: > 125 µM; MIC [24]: 15.6 µM (≈ 6.36 µg/mL); MIC [25]: 125 µM (≈ 50.9 µg/mL); MIC [26]: 7.81 µM (≈ 3.18 µg/mL); MIC [27]: 1.95 µM (≈ 0.794 µg/mL); MIC [28]: > 125 µM
